# From ChEMBL document CHEMBL3286189, “Discovery and SAR studies of a novel class of cytotoxic 1,4-disubstituted piperidines via Ugi reaction” (Eur J Med Chem, 2014)
# System: CAKI-1
# Test: Cytostatic activity against human Caki1 cells assessed as inhibition of cell proliferation after 96 hrs by coulter counting analysis
# Type: functional, cell-based
# Conditions: CAKI-1, 96 h
# Summary of the method: (§1)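 Anti-proliferative testing extended to human kidney Caki-1 and human liver Huh-7 tumour cells. The value reported is the IC50, the concentration that inhibits tumour cell growth by 50%.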
row,SMILES,IC50 [µM]
1,CC(C)(C)OC(=O)N[C@@H](Cc1c[nH]c2ccccc12)C(=O)N(Cc1ccccc1)C1(C(=O)NCc2ccccc2)CCN(Cc2ccccc2)CC1,14
2,CCC(C)N(C(=O)[C@H](CC(=O)OC)NC(=O)OCc1ccccc1)C1(C(=O)NCc2ccccc2)CCN(Cc2ccccc2)CC1 (stereo not given in full),8.7
3,C=CCOC(=O)N1CCC(C(=O)NCc2ccccc2)(N(Cc2ccccc2)C(=O)[C@H](Cc2ccccc2)NC(=O)OC(C)(C)C)CC1,12

# System: HeLa
# Test: Cytostatic activity against human HeLa cells assessed as inhibition of cell proliferation after 72 hrs by coulter counting analysis
# Type: functional, cell-based
# Conditions: Homo sapiens, HeLa, 72 h
# Summary of the method: (§2)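 Anti-proliferative screen in murine leukemia L1210, human T-lymphocyte CEM and human cervix carcinoma HeLa cultures. The value reported is the IC50, the concentration that inhibits cell proliferation by 50%.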
row,SMILES,IC50 [µM]
1,COC(=O)C[C@H](NC(=O)OC(C)(C)C)C(=O)N(Cc1ccccc1)C1(C(=O)NCc2ccccc2)CCN(Cc2ccccc2)CC1,20
2,COC(=O)C[C@H](NC(=O)OC(C)(C)C)C(=O)N(CC(=O)OC)C1(C(=O)NCc2ccccc2)CCN(Cc2ccccc2)CC1,32
3,C=CCOC(=O)N1CCC(C(=O)NCc2ccccc2)(N(Cc2ccccc2)C(=O)[C@H](CC(=O)OC)NC(=O)OC(C)(C)C)CC1,107
4,COC(=O)C[C@H](NC(=O)OC(C)(C)C)C(=O)N(Cc1ccccc1)C1(C(=O)NCc2ccccc2)CCN(C(=O)OC(C)(C)C)CC1,24
5,CCCCNC(=O)C1(N(Cc2ccccc2)C(=O)[C@H](CC(=O)OC)NC(=O)OC(C)(C)C)CCN(Cc2ccccc2)CC1,36
6,COC(=O)C[C@H](NC(=O)OC(C)(C)C)C(=O)N(Cc1ccccc1)C1(C(=O)NC(C)(C)C)CCN(Cc2ccccc2)CC1,21
7,COC(=O)C[C@H](NC(=O)OC(C)(C)C)C(=O)N(Cc1ccccc1)C1(C(=O)NC2CCCCC2)CCN(Cc2ccccc2)CC1,21
8,COC(=O)CNC(=O)C1(N(Cc2ccccc2)C(=O)[C@H](CC(=O)OC)NC(=O)OC(C)(C)C)CCN(Cc2ccccc2)CC1,227
9,COC(=O)C[C@H](NC(=O)OC(C)(C)C)C(=O)N(Cc1ccc(F)cc1)C1(C(=O)NCc2ccccc2)CCN(Cc2ccccc2)CC1,19
10,COC(=O)C[C@H](NC(=O)OC(C)(C)C)C(=O)N(Cc1cc(OC)c(OC)c(OC)c1)C1(C(=O)NCc2ccccc2)CCN(Cc2ccccc2)CC1,22
11,COC(=O)C[C@H](NC(=O)OC(C)(C)C)C(=O)N(CCNc1ccccc1)C1(C(=O)NCc2ccccc2)CCN(Cc2ccccc2)CC1,21
12,COC(=O)C[C@H](NC(=O)OC(C)(C)C)C(=O)NC1(C(=O)NCc2ccccc2)CCN(Cc2ccccc2)CC1,24
13,COC(=O)C[C@H](NC(=O)OC(C)(C)C)C(=O)N(C)C1(C(=O)NCc2ccccc2)CCN(Cc2ccccc2)CC1,11
14,CCC(C)N(C(=O)[C@H](CC(=O)OC)NC(=O)OC(C)(C)C)C1(C(=O)NCc2ccccc2)CCN(Cc2ccccc2)CC1 (stereo not given in full),16
15,COC(=O)C[C@H](NC(=O)OC(C)(C)C)C(=O)N(C1CC1)C1(C(=O)NCc2ccccc2)CCN(Cc2ccccc2)CC1,7.9
16,CC(C)(C)OC(=O)N1CCC[C@H]1C(=O)N(Cc1ccccc1)C1(C(=O)NCc2ccccc2)CCN(Cc2ccccc2)CC1,137
17,CC[C@H](C)[C@H](NC(=O)OC(C)(C)C)C(=O)N(Cc1ccccc1)C1(C(=O)NCc2ccccc2)CCN(Cc2ccccc2)CC1,10
18,CC(C)(C)OC(=O)N[C@@H](Cc1ccc(O)cc1)C(=O)N(Cc1ccccc1)C1(C(=O)NCc2ccccc2)CCN(Cc2ccccc2)CC1,23
19,CC(C)(C)OC(=O)N[C@@H](Cc1c[nH]c2ccccc12)C(=O)N(Cc1ccccc1)C1(C(=O)NCc2ccccc2)CCN(Cc2ccccc2)CC1,5.9
20,COC(=O)C[C@H](NC(=O)OCc1ccccc1)C(=O)N(Cc1ccccc1)C1(C(=O)NCc2ccccc2)CCN(Cc2ccccc2)CC1,14
21,COC(=O)C[C@H](NC(=O)OCC1c2ccccc2-c2ccccc21)C(=O)N(Cc1ccccc1)C1(C(=O)NCc2ccccc2)CCN(Cc2ccccc2)CC1,14
22,CCC(C)N(C(=O)[C@H](CC(=O)OC)NC(=O)OCc1ccccc1)C1(C(=O)NCc2ccccc2)CCN(Cc2ccccc2)CC1 (stereo not given in full),4.3
23,C=CCOC(=O)N1CCC(C(=O)NCc2ccccc2)(N(Cc2ccccc2)C(=O)[C@H](Cc2ccccc2)NC(=O)OC(C)(C)C)CC1,7

# System: CCRF-CEM
# Test: Cytostatic activity against human CEM cells assessed as inhibition of cell proliferation after 72 hrs by coulter counting analysis
# Type: functional, cell-based
# Conditions: Homo sapiens, CCRF-CEM, 72 h
# Summary of the method: as §2
row,SMILES,IC50 [µM]
1,COC(=O)C[C@H](NC(=O)OC(C)(C)C)C(=O)N(Cc1ccccc1)C1(C(=O)NCc2ccccc2)CCN(Cc2ccccc2)CC1,19
2,COC(=O)C[C@H](NC(=O)OC(C)(C)C)C(=O)N(CC(=O)OC)C1(C(=O)NCc2ccccc2)CCN(Cc2ccccc2)CC1,46
3,C=CCOC(=O)N1CCC(C(=O)NCc2ccccc2)(N(Cc2ccccc2)C(=O)[C@H](CC(=O)OC)NC(=O)OC(C)(C)C)CC1,65
4,COC(=O)C[C@H](NC(=O)OC(C)(C)C)C(=O)N(Cc1ccccc1)C1(C(=O)NCc2ccccc2)CCN(C(=O)OC(C)(C)C)CC1,21
5,CCCCNC(=O)C1(N(Cc2ccccc2)C(=O)[C@H](CC(=O)OC)NC(=O)OC(C)(C)C)CCN(Cc2ccccc2)CC1,28
6,COC(=O)C[C@H](NC(=O)OC(C)(C)C)C(=O)N(Cc1ccccc1)C1(C(=O)NC(C)(C)C)CCN(Cc2ccccc2)CC1,24
7,COC(=O)C[C@H](NC(=O)OC(C)(C)C)C(=O)N(Cc1ccccc1)C1(C(=O)NC2CCCCC2)CCN(Cc2ccccc2)CC1,20
8,COC(=O)CNC(=O)C1(N(Cc2ccccc2)C(=O)[C@H](CC(=O)OC)NC(=O)OC(C)(C)C)CCN(Cc2ccccc2)CC1,109
9,COC(=O)C[C@H](NC(=O)OC(C)(C)C)C(=O)N(Cc1ccc(F)cc1)C1(C(=O)NCc2ccccc2)CCN(Cc2ccccc2)CC1,16
10,COC(=O)C[C@H](NC(=O)OC(C)(C)C)C(=O)N(Cc1cc(OC)c(OC)c(OC)c1)C1(C(=O)NCc2ccccc2)CCN(Cc2ccccc2)CC1,23
11,COC(=O)C[C@H](NC(=O)OC(C)(C)C)C(=O)N(CCNc1ccccc1)C1(C(=O)NCc2ccccc2)CCN(Cc2ccccc2)CC1,14
12,COC(=O)C[C@H](NC(=O)OC(C)(C)C)C(=O)NC1(C(=O)NCc2ccccc2)CCN(Cc2ccccc2)CC1,25
13,COC(=O)C[C@H](NC(=O)OC(C)(C)C)C(=O)N(C)C1(C(=O)NCc2ccccc2)CCN(Cc2ccccc2)CC1,20
14,CCC(C)N(C(=O)[C@H](CC(=O)OC)NC(=O)OC(C)(C)C)C1(C(=O)NCc2ccccc2)CCN(Cc2ccccc2)CC1 (stereo not given in full),19
15,COC(=O)C[C@H](NC(=O)OC(C)(C)C)C(=O)N(C1CC1)C1(C(=O)NCc2ccccc2)CCN(Cc2ccccc2)CC1,6.7
16,CC(C)(C)OC(=O)N1CCC[C@H]1C(=O)N(Cc1ccccc1)C1(C(=O)NCc2ccccc2)CCN(Cc2ccccc2)CC1,> 50
17,CC[C@H](C)[C@H](NC(=O)OC(C)(C)C)C(=O)N(Cc1ccccc1)C1(C(=O)NCc2ccccc2)CCN(Cc2ccccc2)CC1,7.1
18,CC(C)(C)OC(=O)N[C@@H](Cc1ccc(O)cc1)C(=O)N(Cc1ccccc1)C1(C(=O)NCc2ccccc2)CCN(Cc2ccccc2)CC1,5.2
19,CC(C)(C)OC(=O)N[C@@H](Cc1c[nH]c2ccccc12)C(=O)N(Cc1ccccc1)C1(C(=O)NCc2ccccc2)CCN(Cc2ccccc2)CC1,5.9
20,COC(=O)C[C@H](NC(=O)OCc1ccccc1)C(=O)N(Cc1ccccc1)C1(C(=O)NCc2ccccc2)CCN(Cc2ccccc2)CC1,4.5
21,COC(=O)C[C@H](NC(=O)OCC1c2ccccc2-c2ccccc21)C(=O)N(Cc1ccccc1)C1(C(=O)NCc2ccccc2)CCN(Cc2ccccc2)CC1,5.2
22,CCC(C)N(C(=O)[C@H](CC(=O)OC)NC(=O)OCc1ccccc1)C1(C(=O)NCc2ccccc2)CCN(Cc2ccccc2)CC1 (stereo not given in full),4.5
23,C=CCOC(=O)N1CCC(C(=O)NCc2ccccc2)(N(Cc2ccccc2)C(=O)[C@H](Cc2ccccc2)NC(=O)OC(C)(C)C)CC1,4.7

# System: Huh-7
# Test: Cytostatic activity against human HuH7 cells assessed as inhibition of cell proliferation after 96 hrs by coulter counting analysis
# Type: functional, cell-based
# Conditions: Huh-7, 96 h
# Summary of the method: as §1
row,SMILES,IC50 [µM]
1,CC(C)(C)OC(=O)N[C@@H](Cc1c[nH]c2ccccc12)C(=O)N(Cc1ccccc1)C1(C(=O)NCc2ccccc2)CCN(Cc2ccccc2)CC1,6.6
2,CCC(C)N(C(=O)[C@H](CC(=O)OC)NC(=O)OCc1ccccc1)C1(C(=O)NCc2ccccc2)CCN(Cc2ccccc2)CC1 (stereo not given in full),6.4
3,C=CCOC(=O)N1CCC(C(=O)NCc2ccccc2)(N(Cc2ccccc2)C(=O)[C@H](Cc2ccccc2)NC(=O)OC(C)(C)C)CC1,8.1

# System: L1210
# Test: Cytostatic activity against mouse L1210 cells assessed as inhibition of cell proliferation after 48 hrs by coulter counting analysis
# Type: functional, cell-based
# Conditions: Mus musculus, L1210, 48 h
# Summary of the method: as §2
row,SMILES,IC50 [µM]
1,COC(=O)C[C@H](NC(=O)OC(C)(C)C)C(=O)N(Cc1ccccc1)C1(C(=O)NCc2ccccc2)CCN(Cc2ccccc2)CC1,18
2,COC(=O)C[C@H](NC(=O)OC(C)(C)C)C(=O)N(CC(=O)OC)C1(C(=O)NCc2ccccc2)CCN(Cc2ccccc2)CC1,49
3,C=CCOC(=O)N1CCC(C(=O)NCc2ccccc2)(N(Cc2ccccc2)C(=O)[C@H](CC(=O)OC)NC(=O)OC(C)(C)C)CC1,24
4,COC(=O)C[C@H](NC(=O)OC(C)(C)C)C(=O)N(Cc1ccccc1)C1(C(=O)NCc2ccccc2)CCN(C(=O)OC(C)(C)C)CC1,21
5,CCCCNC(=O)C1(N(Cc2ccccc2)C(=O)[C@H](CC(=O)OC)NC(=O)OC(C)(C)C)CCN(Cc2ccccc2)CC1,24
6,COC(=O)C[C@H](NC(=O)OC(C)(C)C)C(=O)N(Cc1ccccc1)C1(C(=O)NC(C)(C)C)CCN(Cc2ccccc2)CC1,23
7,COC(=O)C[C@H](NC(=O)OC(C)(C)C)C(=O)N(Cc1ccccc1)C1(C(=O)NC2CCCCC2)CCN(Cc2ccccc2)CC1,19
8,COC(=O)CNC(=O)C1(N(Cc2ccccc2)C(=O)[C@H](CC(=O)OC)NC(=O)OC(C)(C)C)CCN(Cc2ccccc2)CC1,123
9,COC(=O)C[C@H](NC(=O)OC(C)(C)C)C(=O)N(Cc1ccc(F)cc1)C1(C(=O)NCc2ccccc2)CCN(Cc2ccccc2)CC1,22
10,COC(=O)C[C@H](NC(=O)OC(C)(C)C)C(=O)N(Cc1cc(OC)c(OC)c(OC)c1)C1(C(=O)NCc2ccccc2)CCN(Cc2ccccc2)CC1,31
11,COC(=O)C[C@H](NC(=O)OC(C)(C)C)C(=O)N(CCNc1ccccc1)C1(C(=O)NCc2ccccc2)CCN(Cc2ccccc2)CC1,21
12,COC(=O)C[C@H](NC(=O)OC(C)(C)C)C(=O)NC1(C(=O)NCc2ccccc2)CCN(Cc2ccccc2)CC1,23
13,COC(=O)C[C@H](NC(=O)OC(C)(C)C)C(=O)N(C)C1(C(=O)NCc2ccccc2)CCN(Cc2ccccc2)CC1,17
14,CCC(C)N(C(=O)[C@H](CC(=O)OC)NC(=O)OC(C)(C)C)C1(C(=O)NCc2ccccc2)CCN(Cc2ccccc2)CC1 (stereo not given in full),20
15,COC(=O)C[C@H](NC(=O)OC(C)(C)C)C(=O)N(C1CC1)C1(C(=O)NCc2ccccc2)CCN(Cc2ccccc2)CC1,14
16,CC(C)(C)OC(=O)N1CCC[C@H]1C(=O)N(Cc1ccccc1)C1(C(=O)NCc2ccccc2)CCN(Cc2ccccc2)CC1,61
17,CC[C@H](C)[C@H](NC(=O)OC(C)(C)C)C(=O)N(Cc1ccccc1)C1(C(=O)NCc2ccccc2)CCN(Cc2ccccc2)CC1,4.4
18,CC(C)(C)OC(=O)N[C@@H](Cc1ccc(O)cc1)C(=O)N(Cc1ccccc1)C1(C(=O)NCc2ccccc2)CCN(Cc2ccccc2)CC1,5
19,CC(C)(C)OC(=O)N[C@@H](Cc1c[nH]c2ccccc12)C(=O)N(Cc1ccccc1)C1(C(=O)NCc2ccccc2)CCN(Cc2ccccc2)CC1,4.6
20,COC(=O)C[C@H](NC(=O)OCc1ccccc1)C(=O)N(Cc1ccccc1)C1(C(=O)NCc2ccccc2)CCN(Cc2ccccc2)CC1,5.8
21,COC(=O)C[C@H](NC(=O)OCC1c2ccccc2-c2ccccc21)C(=O)N(Cc1ccccc1)C1(C(=O)NCc2ccccc2)CCN(Cc2ccccc2)CC1,5.4
22,CCC(C)N(C(=O)[C@H](CC(=O)OC)NC(=O)OCc1ccccc1)C1(C(=O)NCc2ccccc2)CCN(Cc2ccccc2)CC1 (stereo not given in full),5.3
23,C=CCOC(=O)N1CCC(C(=O)NCc2ccccc2)(N(Cc2ccccc2)C(=O)[C@H](Cc2ccccc2)NC(=O)OC(C)(C)C)CC1,4.2
